Where a SMILES comes first, the peptide text is derived from it. [ ]: non-standard residue; d: D form. Orn = NCCC[C@H](N)C(=O)O; Dab = NCC[C@H](N)C(=O)O; Dap = NC[C@H](N)C(=O)O
Assay: Antagonist activity against Streptococcus pneumoniae TIGR4-pcomX-lacZ strain expressing ComD2 receptor assessed as inhibition of ComD2 receptor activity by beta-galactosidase reporter gene assay
Method in brief: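 TIGR4 pcomX::lacZ reporter grown on THY plates with 5% horse serum and 4 μg/mL chloramphenicol (8–9 h, 37 °C, 5% CO2). 2–3 colonies were grown overnight (15 h) in THY with chloramphenicol, diluted 1:10, and grown 3–4 h to OD600 0.20–0.25. Peptides were tested as competitive inhibitors against native CSP2. […] Three independent experiments.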

Row | IC50 [nM] | SMILES
1 | > 1000 | CC[C@H](C)[C@H](NC(=O)[C@H](Cc1ccccc1)NC(=O)[C@H](CCCN)NC(=O)[C@H](CCCNC(=N)N)NC(=O)[C@H](Cc1ccccc1)NC(=O)[C@H](Cc1ccccc1)NC(=O)[C@H](CCN)NC(=O)[C@H](CO)NC(=O)[C@H](CC(C)C)NC(=O)[C@H](CCCNC(=N)N)NC(=O)[C@H](CCSC)NC(=O)[C@H](C)N)C(=O)N[C@@H](CC(C)C)C(=O)N[C@@H](CCC(N)=O)C(=O)N[C@@H](CCCNC(=N)N)C(=O)N[C@@H](CCCCN)C(=O)N[C@@H](CCCCN)C(=O)O (H-AMRLS[Dab]FFR[Orn]FILQRKK-OH)
2 | > 1000 | CC[C@H](C)[C@H](NC(=O)[C@H](Cc1ccccc1)NC(=O)[C@H](CCN)NC(=O)[C@H](CCCNC(=N)N)NC(=O)[C@H](Cc1ccccc1)NC(=O)[C@H](Cc1ccccc1)NC(=O)[C@H](CCCN)NC(=O)[C@H](CO)NC(=O)[C@H](CC(C)C)NC(=O)[C@H](CCCNC(=N)N)NC(=O)[C@H](CCSC)NC(=O)[C@H](C)N)C(=O)N[C@@H](CC(C)C)C(=O)N[C@@H](CCC(N)=O)C(=O)N[C@@H](CCCNC(=N)N)C(=O)N[C@@H](CCCCN)C(=O)N[C@@H](CCCCN)C(=O)O (H-AMRLS[Orn]FFR[Dab]FILQRKK-OH)

More lines, now with the values behind:

Row | SMILES | IC50 [nM]
3 | CC[C@H](C)[C@H](NC(=O)[C@H](Cc1ccccc1)NC(=O)[C@H](CCN)NC(=O)[C@H](CCCNC(=N)N)NC(=O)[C@H](Cc1ccccc1)NC(=O)[C@H](Cc1ccccc1)NC(=O)[C@H](CCN)NC(=O)[C@H](CO)NC(=O)[C@H](CC(C)C)NC(=O)[C@H](CCCNC(=N)N)NC(=O)[C@H](CCSC)NC(=O)[C@H](C)N)C(=O)N[C@@H](CC(C)C)C(=O)N[C@@H](CCC(N)=O)C(=O)N[C@@H](CCCNC(=N)N)C(=O)N[C@@H](CCCCN)C(=O)N[C@@H](CCCCN)C(=O)O (H-AMRLS[Dab]FFR[Dab]FILQRKK-OH) | > 1000
4 | CC[C@H](C)[C@H](NC(=O)[C@H](Cc1ccccc1)NC(=O)[C@H](CN)NC(=O)[C@H](CCCNC(=N)N)NC(=O)[C@H](Cc1ccccc1)NC(=O)[C@H](Cc1ccccc1)NC(=O)[C@H](CCN)NC(=O)[C@H](CO)NC(=O)[C@H](CC(C)C)NC(=O)[C@H](CCCNC(=N)N)NC(=O)[C@H](CCSC)NC(=O)[C@H](C)N)C(=O)N[C@@H](CC(C)C)C(=O)N[C@@H](CCC(N)=O)C(=O)N[C@@H](CCCNC(=N)N)C(=O)N[C@@H](CCCCN)C(=O)N[C@@H](CCCCN)C(=O)O (H-AMRLS[Dab]FFR[Dap]FILQRKK-OH) | > 1000
5 | CC[C@H](C)[C@H](NC(=O)[C@H](Cc1ccccc1)NC(=O)[C@H](CN)NC(=O)[C@H](CCCNC(=N)N)NC(=O)[C@H](Cc1ccccc1)NC(=O)[C@H](Cc1ccccc1)NC(=O)[C@H](CCCN)NC(=O)[C@H](CO)NC(=O)[C@H](CC(C)C)NC(=O)[C@H](CCCNC(=N)N)NC(=O)[C@H](CCSC)NC(=O)[C@H](C)N)C(=O)N[C@@H](CC(C)C)C(=O)N[C@@H](CCC(N)=O)C(=O)N[C@@H](CCCNC(=N)N)C(=O)N[C@@H](CCCCN)C(=O)N[C@@H](CCCCN)C(=O)O (H-AMRLS[Orn]FFR[Dap]FILQRKK-OH) | > 1000
6 | CC[C@H](C)[C@H](NC(=O)[C@H](Cc1ccccc1)NC(=O)[C@H](CCCN)NC(=O)[C@H](CCCNC(=N)N)NC(=O)[C@H](Cc1ccccc1)NC(=O)[C@H](Cc1ccccc1)NC(=O)[C@H](CCCN)NC(=O)[C@H](CO)NC(=O)[C@H](CC(C)C)NC(=O)[C@H](CCCNC(=N)N)NC(=O)[C@H](CCSC)NC(=O)[C@H](C)N)C(=O)N[C@@H](CC(C)C)C(=O)N[C@@H](CCC(N)=O)C(=O)N[C@@H](CCCNC(=N)N)C(=O)N[C@@H](CCCCN)C(=O)N[C@@H](CCCCN)C(=O)O (H-AMRLS[Orn]FFR[Orn]FILQRKK-OH) | > 1000
